The species named for assay [1] is Oryctolagus cuniculus. Put plainly: Inhibition of rabbit skeletal muscle SERCA activity relative to TG.
The species entered for assay [2] is Oryctolagus cuniculus. As to the kind of experiment: Inhibition of rabbit skeletal muscle sarcoplasmic and endoplasmic reticulum [Ca(2+)]-dependent ATPases(SERCA) activity. The procedure, abridged:
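Rabbit skeletal-muscle SR microsomes were prepared by differential centrifugation with a 0.6 M KCl wash. Buffer was pH 7.5 Tris with KCl, MgCl2, EGTA/CaCl2 and A23187. Doses were in nmol/mg SR protein. Activity is % of uninhibited control in triplicate, corrected for residual Ca²⁺-independent ATPase.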

Assay [3] in a line: Loss of clonogenic survival of human prostate cancer TSU-Pr1 cells relative to TG was determined. It counts as functional.
Assay [4] is described as follows: Loss of clonogenic survival of human prostate cancer TSU-Pr1 cells. The settings on record: read-out: LC50 (the source's name). In kind it is functional. The gist of the method:
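TSU-Pr1 human prostatic cancer cells treated with each analogue. Clonogenic survival compared with untreated controls. Value reported as LC50 (µM), the concentration producing 50% loss of clonogenic survival.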

The nature of assay [5]: Increase in cytosolic [Ca2+] concentration in TSU-Pr1 cells at given effective cytotoxic concentration. It counts as functional, Homo sapiens.

This is an account of results in ChEMBL document CHEMBL1134327, “Design, synthesis, and pharmacological evaluation of thapsigargin analogues for targeting apoptosis to prostatic cancer cells” (2001).

Several values for one entry are separate records, joined by “and”; a condition that tells them apart may be missing. Equal entries are not always repeated. Bounds are passed on as bounds.

Regarding `C/C=C(/C)C(=O)O[C@H]1C(C)=C2[C@H]([C@@H]1OC(=O)CCCCCCC)[C@@](C)(OC(C)=O)C[C@H](OC(=O)CCC)[C@@]1(O)[C@H]2OC(=O)[C@@]1(C)O` [THAPSIGARGIN], the Activity (in the assay filed under Oryctolagus cuniculus [1]; in assay [3]) was 1 each time. The same compound displayed an ID50 (nM (mg SR protein)-1) in the assay listed under Oryctolagus cuniculus [2] of 13.4. The CC50 in assay [4] was 30 nM.
In the case of `C/C=C(/C)C(=O)O[C@H]1C(C)=C2[C@H]([C@@H]1OC(=O)CCCCCCC)[C@@](C)(OC(C)=O)C[C@H](OC(=O)CCCCCCCCCCCNC(=O)[C@@H](N)CO)[C@@]1(O)[C@H]2OC(=O)[C@@]1(C)O`, the Activity worked out at 0.8 in the assay listed under Oryctolagus cuniculus [1] and 30 in assay [3]. In the assay filed under Oryctolagus cuniculus [2], the ID50 (nM (mg SR protein)-1) was 10.3. Besides, the CC50 in assay [4] turned out to be 890 nM.
Taken in the same sequence, the figures for `C/C=C(/C)C(=O)O[C@H]1C(C)=C2[C@H]([C@@H]1OC(=O)CCCCCCC)[C@@](C)(OC(C)=O)C[C@H](OC(=O)CCc1ccc(NC(=O)[C@@H](N)CC(C)C)cc1)[C@@]1(O)[C@H]2OC(=O)[C@@]1(C)O` were 35, 29, 466 and 880 nM.
Consider `C/C=C(/C)C(=O)O[C@H]1C(C)=C2[C@H]([C@@H]1OC(=O)CCCCCCC)[C@@](C)(OC(C)=O)C[C@H](OC(=O)CCCCCCCCCCCNC(=O)[C@@H](N)Cc1ccccc1)[C@@]1(O)[C@H]2OC(=O)[C@@]1(C)O`, for which the Activity in assay [3] was 7; in assay [5], 446 nM and 406 nM. Further, the CC50 in assay [4] was 210 nM.
In the case of `C/C=C(/C)C(=O)O[C@H]1C(C)=C2[C@H]([C@@H]1OC(=O)CCCCCCC)[C@@](C)(OC(C)=O)C[C@H](OC(=O)CCCCCCN)[C@@]1(O)[C@H]2OC(=O)[C@@]1(C)O`, the results for the Activity (in the assay listed under Oryctolagus cuniculus [1]; in assay [3]; in assay [5]) were 90, 364 and 209 nM, respectively. In the assay listed under Oryctolagus cuniculus [2], this compound had an ID50 (nM (mg SR protein)-1) of 1210. The CC50 in assay [4] is 10900 nM.
Turning to `C/C=C(/C)C(=O)O[C@H]1C(C)=C2[C@H]([C@@H]1OC(=O)CCCCCCC)[C@@](C)(OC(C)=O)C[C@H](OC(=O)CCCCCN)[C@@]1(O)[C@H]2OC(=O)[C@@]1(C)O`, the Activity is 99 in the assay listed under Oryctolagus cuniculus [1], greater than 667 in assay [3] and 284 nM in assay [5]. The compound also came in with an ID50 (nM (mg SR protein)-1) in the assay listed under Oryctolagus cuniculus [2] of 1330. Moreover, the CC50 in assay [4] is greater than 20000 nM.
For `C/C=C(/C)C(=O)O[C@H]1C(C)=C2[C@H]([C@@H]1OC(=O)CCCCCCC)[C@@](C)(OC(C)=O)C[C@H](OC(=O)CCCCCCCCCCN)[C@@]1(O)[C@H]2OC(=O)[C@@]1(C)O`, the Activity in the assay filed under Oryctolagus cuniculus [1] was 3; in assay [3], 25; in assay [5], 420 nM and 242 nM. Moreover, the ID50 (nM (mg SR protein)-1) in the assay listed under Oryctolagus cuniculus [2] amounted to 40. Also, the CC50 in assay [4] was 750 nM.
Take `C/C=C(/C)C(=O)O[C@H]1C(C)=C2[C@H]([C@@H]1OC(=O)CCCCCCC)[C@@](C)(OC(C)=O)C[C@H](OC(=O)CCCCCCCN)[C@@]1(O)[C@H]2OC(=O)[C@@]1(C)O`: the Activity in the assay listed under Oryctolagus cuniculus [1] worked out at 17; in assay [3], 128; in assay [5], 217 nM. For the same compound, the ID50 (nM (mg SR protein)-1) in the assay filed under Oryctolagus cuniculus [2] is 223. Moreover, the CC50 in assay [4] was 3850 nM.
Turning to `C/C=C(/C)C(=O)O[C@H]1C(C)=C2[C@H]([C@@H]1OC(=O)CCCCCCC)[C@@](C)(OC(C)=O)C[C@H](OC(=O)CCCCCNC(=O)[C@@H](N)CC(C)C)[C@@]1(O)[C@H]2OC(=O)[C@@]1(C)O`, the Activity in the assay listed under Oryctolagus cuniculus [1] was 287; in assay [3], greater than 667; in assay [5] it was 84 nM and 40 nM. In addition, the ID50 (nM (mg SR protein)-1) in the assay listed under Oryctolagus cuniculus [2] came out at 3840. In addition, the CC50 in assay [4] was greater than 20000 nM.
Regarding `C/C=C(/C)C(=O)O[C@H]1C(C)=C2[C@H]([C@@H]1OC(=O)CCCCCCC)[C@@](C)(OC(C)=O)C[C@H](OC(=O)CCCCCCCCCCCN)[C@@]1(O)[C@H]2OC(=O)[C@@]1(C)O`, the Activity in the assay listed under Oryctolagus cuniculus [1] is 2.6; in assay [3], 39; in assay [5], 369 nM and 235 nM. In the assay listed under Oryctolagus cuniculus [2], this compound yielded an ID50 (nM (mg SR protein)-1) of 35. Besides, the CC50 in assay [4] was 1160 nM.
As to `C/C=C(/C)C(=O)O[C@H]1C(C)=C2[C@H]([C@@H]1OC(=O)CCCCCCC)[C@@](C)(OC(C)=O)C[C@H](OC(=O)CCCCCCCCCCCNC(=O)[C@H](C)N)[C@@]1(O)[C@H]2OC(=O)[C@@]1(C)O`, the Activity in the assay listed under Oryctolagus cuniculus [1] was 1.2; in assay [3] it was 9.3; in assay [5] it was 410 nM and 338 nM. Also, the ID50 (nM (mg SR protein)-1) in the assay filed under Oryctolagus cuniculus [2] was 16.5. Further, the CC50 in assay [4] was 280 nM.
As to `C/C=C(/C)C(=O)O[C@H]1C(C)=C2[C@H]([C@@H]1OC(=O)CCCCCCC)[C@@](C)(OC(C)=O)C[C@H](OC(=O)CCCCCCCCCCCNC(=O)[C@@H](N)CC(C)C)[C@@]1(O)[C@H]2OC(=O)[C@@]1(C)O`, the Activity was 3.4 in the assay filed under Oryctolagus cuniculus [1], 1 in assay [3] and 414 nM in assay [5]. In the assay filed under Oryctolagus cuniculus [2], this compound showed an ID50 (nM (mg SR protein)-1) of 45. Besides, the CC50 in assay [4] came out at 30 nM. In addition, in assay [5], the “[Ca2+]” value was 173 nM.
